According to paper PMC4339462 (Bioorganic & medicinal chemistry, 2015):
Structures can show the parent of a compound that is named as a salt.

Tests used:
[1] = tested on: εA-containing oligonucleotide; assay: SPR binding of compounds to immobilized εA-containing oligonucleotide; conditions: 15 µM compound
Method in brief: (§1)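 Biacore T100 SPR. Biotinylated 50-mer oligonucleotide, undamaged or εA-containing, immobilised on a streptavidin-coated C1 chip. Test compound injected at 15 µM in 10 mM HEPES-KOH pH 7.6, 90 mM KCl, 0.05% surfactant P20, at 7°C. Binding read as background-subtracted RU over 60 s injections.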

[2] = tested on: undamaged (control) oligonucleotide; assay: SPR binding of compounds to immobilized undamaged; conditions: 15 µM compound
Method in brief: as §1

A549 cells = assay: MTT assay; type: cell-based, human; conditions: A549, concentrations used in the repair assay, 72 h
APE1 = conditions: high throughput screening; ref Pubchem Bioassay AID 485314 and 2517; cited from earlier work
[3] = tested on: apurinic/apyrimidinic endonuclease 1 (APE1); assay: Gel-based APE1 activity assay; type: biochemical; conditions: 0, 20 and 40 µM
Method in brief: (§2)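 Purified recombinant APE1 pre-incubated with test compound for 10 min at room temperature. Then reacted with a ³²P-labelled duplex oligonucleotide carrying a THF abasic-site analogue for 10 min at 37°C. Products resolved on denaturing 20% polyacrylamide/7 M urea gels at 60°C; band intensities quantified from X-ray film.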

DNA polymerase β = conditions: high throughput screening; ref Pubchem Bioassay AID 485314 and 2517; cited from earlier work
MPG [4] = target: T1, MPG (Homo sapiens, UniProt P29372); assay: Gel-based MPG activity assay in whole cell extracts; type: biochemical; conditions: 0–300 µM compound
T1 sequence (P29372 18-298): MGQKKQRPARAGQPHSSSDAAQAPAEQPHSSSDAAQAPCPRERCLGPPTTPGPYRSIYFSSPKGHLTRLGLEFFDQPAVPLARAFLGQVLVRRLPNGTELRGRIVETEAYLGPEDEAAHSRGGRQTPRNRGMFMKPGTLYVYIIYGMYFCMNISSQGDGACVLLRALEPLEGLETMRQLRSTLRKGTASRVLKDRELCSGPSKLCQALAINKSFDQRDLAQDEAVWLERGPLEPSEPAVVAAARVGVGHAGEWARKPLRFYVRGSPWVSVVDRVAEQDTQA

HeLa cells = assay: MTT assay; type: cell-based, human; conditions: concentrations used in the repair assay, 72 h
repair of 8-oxo-dG = assay: Plasmid-based in-cell repair assay, 8-oxo-dG-containing M13mp18 plasmid; design: species or system human
Method in brief: (§3)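 Lesion (εA or 8-oxo-dG) was placed at the EcoRI site of M13mp18. A phosphorylated lesion primer was annealed to ssDNA, extended with T7 polymerase, ligated with T4 ligase, supercoiled and purified. A549 and HeLa cells (DMEM, 10% FBS, 1% antibiotic) were transfected with 0, 200 or 300 µM test compound. Recovered plasmids were cut with EcoRI (lesion site) and SacI (internal control), and repair was scored by plaque formation.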

MPG [5] = target: T1, MPG; assay: SPR inhibition of hMPG binding to εA-containing substrate DNA; conditions: 40 µM morin hydrate
Method in brief: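 SPR with biotinylated εA-containing 50-mer oligonucleotide immobilised on a streptavidin C1 chip. Injections of 30 nM purified human MPG pre-mixed with test compound (0, 5, 10, 20, 40 µM), 60 s each. Binding taken as background-subtracted RU. Percent inhibition calculated as the decrease in RU versus DMSO.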

[6] = tested on: 8-oxoguanine DNA glycosylase (OGG1); assay: Gel-based OGG1 activity assay; type: biochemical; conditions: 0, 20 and 40 µM; not dose-dependent
Method in brief: as §2, with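 “OGG1” for “APE1”, “³²P-labelled 8-oxo-dG-containing” for “³²P-labelled”, “oligonucleotide” for “oligonucleotide carrying a THF abasic-site analogue”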

repair of εA = assay: Plasmid-based in-cell repair assay, εA-containing M13mp18 plasmid; design: species or system human
Method in brief: as §3

O=C1c2c(O)ccc(O)c2C(=O)c2c(NCCNCCO)ccc(NCCNCCO)c21 [mitoxantrone dihydrochloride]
affinity for εA-containing DNA [1]: demonstrated affinity for DNA | affinity for unmodified (control) DNA [2]: demonstrated affinity for DNA

Cc1cc2c(C(C)C)c(O)c(O)c(C=O)c2c(O)c1-c1c(C)cc2c(C(C)C)c(O)c(O)c(C=O)c2c1O [gossypol]
affinity for εA-containing DNA [1]: demonstrated affinity for DNA | affinity for unmodified (control) DNA [2]: demonstrated affinity for DNA

O.O=c1c(O)c(-c2ccc(O)cc2O)oc2cc(O)cc(O)c12 [morin hydrate]
toxicity (cell survival) (A549 cells): not toxic | affinity for εA-containing DNA [1]: no detectable affinity | affinity for unmodified (control) DNA [2]: no detectable affinity | inhibition of APE1 (APE1): inhibit | effect on the activity of APE1 [3]: no effect | inhibition of DNA polymerase β (DNA polymerase β): inhibit | MPG activity in whole cell extract (MPG [4]; A549 extract): inhibited | MPG activity in whole cell extract (MPG [4]; HeLa extract): inhibited | toxicity (cell survival) (HeLa cells): not toxic | repair of 8-oxo-dG in live cells (repair of 8-oxo-dG; A549 cells, 0, 200, 300 µM): unaffected | repair of 8-oxo-dG in live cells (repair of 8-oxo-dG; HeLa cells, 0, 200, 300 µM): unaffected | inhibition of MPG DNA binding (MPG [5]): Complete inhibition | effect on OGG1 activity [6]: some promiscuous inhibition | reduction in repair (repair of εA; 300 µM morin hydrate, A549 and HeLa cells): 50–60% | repair of εA in live cells (repair of εA; A549 cells, 0, 200, 300 µM): inhibited | repair of εA in live cells (repair of εA; HeLa cells, 0, 200, 300 µM): inhibited | IC50 (repair of εA; Homo sapiens, read-out: IC50 of MPG inhibition in live cells and in extracts): 100 to 300 µM

O=c1c(O)c(-c2ccc(O)c(O)c2)oc2cc(O)cc(O)c12 [Quercetin]
MPG activity in whole cell extract (MPG [4]; HeLa extract): did not have an effect
